{"data": "Experimental data collected from several papers"}
{"SMILES": "COc1ccc2c(N(C)c3ccc(/C(C)=N/OCCN)cc3)c3c(Cl)coc3nc2c1", "cell line": "LNCaP", "test": "cell migration", "conditions": "1 µM, 24 h", "quantity": "inhibition", "value": "70%"}
{"SMILES": "O=C1Nc2ccccc2C1=NNc1nnc2n1N=C(c1ccccc1)CS2", "cell line": "DU-145", "test": "cell growth or viability, SRB", "conditions": "10 µM", "quantity": "inhibition", "value": "16%"}
{"SMILES": "CC(C)C[C@H](NC(=O)[C@H](Cc1ccccc1)NC(=O)c1cnccn1)B(O)O", "cell line": "MOLT-4", "test": "cell growth or viability, ATP luminescence", "quantity": "IC50", "value": "3.7 nM"}
{"SMILES": "O=C(O)c1ccc(C(c2c[nH]c3ccccc23)c2c[nH]c3ccccc23)cc1", "cell line": "DU-145", "test": "cell growth or viability, MTT", "conditions": "100 µM, 48 h", "quantity": "inhibition", "value": "34%"}
{"SMILES": "COc1ccc(-c2ccc(-c3ccc(C(=N)N)nc3)s2)cc1Cl", "cell line": "SF-295", "test": "cell growth or viability, SRB", "quantity": "GI50", "value": "1800 nM"}
{"SMILES": "COc1cccc(Oc2ccccc2NC(=O)CNC(=O)c2cccc3ccccc23)c1", "cell line": "MOLT-4", "test": "cell growth or viability, SRB", "conditions": "48 h", "quantity": "GI50", "value": "661 nM"}
{"SMILES": "COc1ccc(-c2ccc(-c3ccc(C(=N)N)nc3)s2)cc1", "cell line": "SF-295", "test": "cell growth or viability, SRB", "quantity": "GI50", "value": "1710 nM"}
{"SMILES": "CCc1cccc(CN2CCc3cc(O)c(OC)cc3C2)c1", "cell line": "DU-145", "test": "cell growth or viability, WST-1", "conditions": "96 h", "quantity": "GI50", "value": "> 100000 nM"}
{"SMILES": "O=C(O)/C=C/c1ccc(C(c2c[nH]c3ccccc23)c2c[nH]c3ccccc23)s1", "cell line": "DU-145", "test": "cell growth or viability, MTT", "conditions": "100 µM, 48 h", "quantity": "inhibition", "value": "55%"}
{"SMILES": "C[C@@H](NC(=O)[C@H](CCCCNC(=O)C(F)(F)F)NS(C)(=O)=O)C(=O)N[C@@H](CCCNC(=N)N)C(N)=O", "cell line": "Jurkat", "test": "cell growth or viability, MTT", "conditions": "72 h", "quantity": "EC50", "value": "21200 to 28100 nM"}
{"SMILES": "COc1cc2c(cc1OS(N)(=O)=O)CCN(Cc1cccc(C)c1)C2", "cell line": "DU-145", "test": "cell growth or viability, WST-1", "conditions": "96 h", "quantity": "GI50", "value": "41700 nM"}
{"SMILES": "Cn1cc(C(c2ccc(C(=O)O)cc2)c2cn(C)c3ccccc23)c2ccccc21", "cell line": "DU-145", "test": "cell growth or viability, MTT", "conditions": "100 µM, 48 h", "quantity": "inhibition", "value": "~20%"}
{"SMILES": "COc1ccc(CN2CCc3cc(OS(N)(=O)=O)c(OC)cc3C2)cc1", "cell line": "DU-145", "test": "cell growth or viability, WST-1", "conditions": "96 h", "quantity": "GI50", "value": "57200 nM"}
{"SMILES": "COc1cc(Nc2nccc(-c3cnn4nc(OC)ccc34)n2)cc(C(F)(F)F)c1", "cell line": "MOLT-4", "test": "cell growth or viability, ATP luminescence", "quantity": "IC50", "value": "270 nM"}
{"SMILES": "COc1cc2c(cc1O)CCN(Cc1cccc([N+](=O)[O-])c1)C2", "cell line": "DU-145", "test": "cell growth or viability, WST-1", "conditions": "96 h", "quantity": "GI50", "value": "> 100000 nM"}
{"SMILES": "CC(C)n1cc(C(c2ccc(/C=C/C(=O)O)s2)c2cn(C(C)C)c3ccccc23)c2ccccc21", "cell line": "DU-145", "test": "cell growth or viability, MTT", "conditions": "100 µM, 48 h", "quantity": "inhibition", "value": "94%"}
